This excerpt belongs to a sample that is enriched for hits.
Insulin prom act: TRM-6 insulin promoter activation; activation, % at 2 µM; TRM-6 cells (human fetal islet line), insulin promoter eGFP reporter, imaging; plate-scaled: unstimulated 0, stimulated control 100; AID 1296; actives 0.81% (n = 130,000);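 active = activation at 2 µM above a set limit, confirmed on inspection of the cell images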;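 also: share of cells whose green reporter signal exceeds an intensity cutoff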
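Material: TRM-6 insulin promoter–eGFP reporter cells. Buffer or medium: Low-glucose (5.5 mM) medium with tamoxifen. Probe or stimulus: tamoxifen at 0.75 µM added at seeding for reporter induction. Times: tamoxifen pre-incubation 15 h overnight, then compound exposure 48 h at 37 °C. Detection: high-content imaging of fixed cells with Hoechst nuclear stain.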
Hits are given with their value; 0 = inactive.

SMILES	Insulin prom act
O=C(CC1NCCc2ccccc21)Nc1ccccc1 (configuration not stated)	0
Cc1ccc(-c2nnn(CC(=O)N(CC3CCCO3)C(C(=O)NC3CCCC3)c3ccc(F)cc3)n2)o1 (configuration not stated)	500.0
CC(CC(=O)Nc1nc2ccccc2[nH]1)c1ccccc1 (configuration not stated)	0
CCOC(=O)c1ccccc1NC(=O)C(C)Oc1ccccc1 (configuration not stated)	0
Cc1ccc(S(=O)(=O)Nc2cccc3c2CCCC3)cc1	0
O=C1OCC2=C1C(c1ccc(F)cc1)c1cc3c(cc1N2)OCCO3 (configuration not stated)	0
Cc1snc(S(=O)(=O)/C(C#N)=N/Nc2ccc(C(F)(F)F)cc2)c1C#N	0
Cc1ccc(NS(=O)(=O)c2cc(C(=O)N(C)C)ccc2C)cc1C	0
CSC1=NCCN1C(=O)Cc1ccc(-c2ccccc2)cc1	0
O=C(NC1CCCCC1)n1c(=O)oc2ccccc21	0
N#C/C(=C/c1ccc(N2CCCCC2)o1)C(=O)Nc1ccc(Cl)cc1	270
O=C(c1cnccn1)N(c1ccccc1)C1(C(=O)NC2CCCC2)CCCCC1	100
CCN(CC)S(=O)(=O)c1ccc(NC(=O)CCC2CCCCC2)cc1	0
Cc1ccccc1C(=O)NNC(=O)CSc1nnc(-c2ccncc2)n1-c1ccccc1	0
Cc1cc(C)n(C(=O)CCCn2nc(C)c([N+](=O)[O-])c2C)n1	0
CCN(CC)CCOC(=O)c1ccc(NC(=O)c2cn(-c3ccccc3)nc2-c2cccs2)cc1	0
CCOc1cccc(N2C(=O)CC(N3CCN(c4ccc(S(=O)(=O)CC)cc4)CC3)C2=O)c1 (configuration not stated)	80
COc1ccc(N2C(=O)CC(N3CCOCC3)C2=O)cc1 (configuration not stated)	0
CCOC(=O)C(C)Sc1ncnc2c1nnn2-c1ccc(F)cc1 (configuration not stated)	0
Cc1ccc(C(NC(=O)c2ccccc2)C(Cl)(Cl)Cl)cc1 (configuration not stated)	0
CCN(CC)CC(=O)N1c2ccccc2Sc2ccc(Cl)cc21	0
C/C(=N\NC(=O)c1ccc(Cl)c(S(=O)(=O)Nc2ccccc2Cl)c1)c1ccncc1	0
CC(OC(=O)C1=COCCO1)C(=O)Nc1ccccc1C#N (configuration not stated)	0
Oc1cccc(C(O)CNCc2ccc(OCc3ccc(Cl)cc3Cl)cc2)c1 (configuration not stated)	0
Cc1ccc(OCc2ccc(C(=O)Nc3nc4ccccc4n3C)o2)c([N+](=O)[O-])c1	0
SMILES	Insulin prom act
c1ccc(-c2nc(-c3ccncc3)no2)cc1	0
O=C(c1ccco1)N1CCN(C(c2ccc(F)cc2)c2nnnn2Cc2cccs2)CC1 (configuration not stated)	0
COc1ccc(CC(=O)n2nc(-c3ccccc3)nc2NCc2ccco2)cc1	641.7
O=C1C2CCCN2C(=O)N1CCCCN1CCN(c2ccc(F)cc2)CC1 (configuration not stated)	0
Cc1cccc(N2C(=O)NC3(CCCCC3)C2=O)c1	78
Cc1sc(NC(=O)c2ccccc2F)c(CN2CCCCC2)c1C	485
CCCCNC(=S)NNC(=O)C12CC3CC(CC(C3)C1)C2	86.2
COc1ccc(-c2cc(C(F)F)n3ncc(C(=O)N4CCc5ccccc5C4)c3n2)cc1	392.9
CCOC(=O)N1CCN(Cc2c(F)cccc2F)CC1	0
COC(=O)c1c(NC(=O)Cc2cccs2)sc(C(=O)NC2CCCCC2)c1C	0
CCOc1ccccc1NC(=O)C1CCN(C(=O)NCc2ccccc2)CC1	0
Cc1ccccc1N1CCN(C(=O)CCN2C(=O)c3ccccc3C2=O)CC1	0
CNC(=S)/N=C/NOCc1ccc(Cl)cc1Cl	0
COc1cc(/C=N/NC(=O)c2ccncc2)ccc1OCc1cnc(Cl)s1	239.5
Cc1nc2cc3nc(C(F)(F)F)[nH]c3cc2[nH]1	0
CCOC(=O)N1CCN(C(=O)Cc2cccs2)CC1	0
CN(C)c1ccc(NC(=O)COC(=O)CCC(=O)c2ccc(F)cc2)cc1	0
Cc1ccc(C(=O)COC(=O)CCc2nc3ccccc3[nH]c2=O)cc1C	0
Cc1cc(-n2c(C)cc(C(=S)N3CCOCC3)c2C)ccc1Br	0
COc1cccc(C(C(=O)NC2CCCC2)N(Cc2ccccc2OC)C(=O)c2ccco2)c1 (configuration not stated)	0
Cc1ccccc1N(CC(=O)O)S(C)(=O)=O	475.0
CCOc1ccc(-n2c(SCC(=O)Nc3ccccc3C)n[nH]c2=O)cc1	0
N#CC(c1nc2ccccc2nc1N1CCCC1)S(=O)(=O)c1cccs1 (configuration not stated)	0
Cc1ccc(S(=O)(=O)CCC(=O)OCC(=O)NCc2ccc(Cl)cc2)cc1	0
Cn1cnnc1SCC(=O)Nc1ccc2nc(SCc3ccccc3F)sc2c1	0
SMILES	Insulin prom act
Cc1onc(-c2ccccc2Cl)c1C(=O)Nc1ncn[nH]1	0
C=CCn1c(CNC(=O)c2ccccc2C)nnc1SCC(=O)NC1CCCC1	0
CCN1CCc2c(OCC(=O)Nc3cccc(C)c3)cccc2C1=O	0
COC(=O)c1cn(NC(=O)c2ccc(OC)c(OC)c2)c(=O)c2ccccc12	0
COc1ccc2c(-c3ccccc3)cc(SCC(=O)N(C)C)nc2c1	0
O=C1C(Cl)=C(Nc2ccc(F)cc2)C(=O)N1CCc1ccccc1	0
COc1cccc(C2=NOC(C(=O)Nc3ccccc3SC)C2)c1 (configuration not stated)	0
O=C(O)CC12CC3CC(C1)CC(n1cncn1)(C3)C2	0
Cc1ccc(C(=O)c2cc([N+](=O)[O-])ccc2N2CCCCC2)c(C)c1	0
CCc1cc2c3c(c(=O)oc2cc1O)CCCC3	0
CC(C)CNC(=O)CO/N=C/c1ccccc1Cl	0
CCCn1c(SCC(=O)Nc2ccccc2Oc2ccccc2)n[nH]c1=O	0
O=C(O)C1Nc2c(O)cc(Cl)c([N+](=O)[O-])c2C2C=CCC12 (configuration not stated)	0
CCOC(=O)c1c(-c2ccc(Cl)cc2)c(C#N)c(=O)n(N)c1N	0
COc1ccc(N2CCN(C(=O)CN(c3ccccc3)S(=O)(=O)c3ccc(OC)cc3)CC2)cc1	80.0
COc1ccc(C)cc1N(CC(=O)N/N=C/c1ccc2c(c1)OCO2)S(C)(=O)=O	0
COc1cccc(N(CC(=O)Nc2ccc3c(c2)OCO3)S(=O)(=O)c2ccccc2)c1	0
CC(C)NC(=O)COc1ccc(Cl)cc1Cl	0
O=C(Nn1c(Cc2cccs2)nc2ccccc2c1=O)c1ccc(F)c(F)c1	418.8
Cc1c(C(=O)N2CCc3ccccc32)cnn1C	0
O=C(CSc1nc2ccccc2c(=O)n1NC(=O)c1ccccc1)c1ccccc1	0
C=CCOC(=O)C1=C(C)NC(C)=C(C(=O)OCC=C)C1/C=C/c1ccccc1	0
Clc1ccc(CO/N=C2\CCCc3nonc32)c(Cl)c1	0
Clc1ccc(-c2nc(Cc3ccccc3)no2)cc1	83.9
CC(Oc1ccc(Cl)cc1Cl)c1ccn[nH]1 (configuration not stated)	306
CC1(C)CC(=O)C(N=Nc2cc3c(cc2[N+](=O)[O-])OCCO3)=C(O)C1	0
